Measured values as given in ChEMBL document CHEMBL1133106, “Synthesis and evaluation of peptidomimetics as selective inhibitors and active site probes of nitric oxide synthases” (J Med Chem, 2000).
Non-standard residues stand in square brackets, D forms with d. Residues, ends and D or L forms follow the SMILES beside them. *: point of attachment. Arg(NO2) = N=C(NCCC[C@H](N)C(=O)O)N[N+](=O)[O-]; NMeDab = CN[C@@H](CCN)C(=O)O; Orn = NCCC[C@H](N)C(=O)O; Dab = NCC[C@H](N)C(=O)O; Cbz = O=C(OCc1ccccc1)*; OtBu = CC(C)(C)O*

Legend:
[1] = Binding affinity against bovine brain nNOS (neuronal).
Nitric oxide synthase 3 = biological target: T1, Nitric oxide synthase 3 (Bos taurus, UniProt P29473)
T1 sequence (P29473 whole entry): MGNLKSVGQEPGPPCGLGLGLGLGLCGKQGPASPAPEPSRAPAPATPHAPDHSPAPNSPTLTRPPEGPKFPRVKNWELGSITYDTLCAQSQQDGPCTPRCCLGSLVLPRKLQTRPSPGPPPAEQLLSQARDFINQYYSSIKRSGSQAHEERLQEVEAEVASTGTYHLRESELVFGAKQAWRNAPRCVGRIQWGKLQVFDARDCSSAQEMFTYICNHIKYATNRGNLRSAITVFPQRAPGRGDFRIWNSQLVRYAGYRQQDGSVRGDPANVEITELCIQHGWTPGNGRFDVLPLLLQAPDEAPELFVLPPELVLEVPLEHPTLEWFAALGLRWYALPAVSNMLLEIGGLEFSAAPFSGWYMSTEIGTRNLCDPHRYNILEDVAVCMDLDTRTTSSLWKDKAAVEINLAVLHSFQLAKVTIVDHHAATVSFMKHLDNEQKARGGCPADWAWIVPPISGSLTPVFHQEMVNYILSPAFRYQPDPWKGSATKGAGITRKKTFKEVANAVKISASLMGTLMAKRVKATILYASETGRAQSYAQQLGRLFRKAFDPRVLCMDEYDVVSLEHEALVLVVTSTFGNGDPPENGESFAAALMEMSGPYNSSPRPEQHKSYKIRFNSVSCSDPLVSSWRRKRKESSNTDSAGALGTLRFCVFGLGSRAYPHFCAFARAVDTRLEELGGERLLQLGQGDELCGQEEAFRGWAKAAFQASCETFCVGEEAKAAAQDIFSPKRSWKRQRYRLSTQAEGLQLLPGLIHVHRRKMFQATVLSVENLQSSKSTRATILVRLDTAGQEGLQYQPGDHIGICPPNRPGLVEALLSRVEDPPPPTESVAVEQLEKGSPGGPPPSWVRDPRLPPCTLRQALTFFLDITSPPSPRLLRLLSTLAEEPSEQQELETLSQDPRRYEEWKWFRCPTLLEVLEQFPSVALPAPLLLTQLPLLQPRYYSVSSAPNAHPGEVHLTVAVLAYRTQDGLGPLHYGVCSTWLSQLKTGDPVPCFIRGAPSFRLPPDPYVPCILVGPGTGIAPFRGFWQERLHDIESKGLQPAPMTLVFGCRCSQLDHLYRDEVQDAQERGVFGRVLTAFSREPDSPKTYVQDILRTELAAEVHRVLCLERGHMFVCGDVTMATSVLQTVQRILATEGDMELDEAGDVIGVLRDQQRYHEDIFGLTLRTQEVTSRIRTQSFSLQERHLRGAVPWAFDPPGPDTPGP

[2] = biological target: T2, Nitric oxide synthase, inducible (Mus musculus, UniProt P29477)
T2 sequence (P29477 whole entry): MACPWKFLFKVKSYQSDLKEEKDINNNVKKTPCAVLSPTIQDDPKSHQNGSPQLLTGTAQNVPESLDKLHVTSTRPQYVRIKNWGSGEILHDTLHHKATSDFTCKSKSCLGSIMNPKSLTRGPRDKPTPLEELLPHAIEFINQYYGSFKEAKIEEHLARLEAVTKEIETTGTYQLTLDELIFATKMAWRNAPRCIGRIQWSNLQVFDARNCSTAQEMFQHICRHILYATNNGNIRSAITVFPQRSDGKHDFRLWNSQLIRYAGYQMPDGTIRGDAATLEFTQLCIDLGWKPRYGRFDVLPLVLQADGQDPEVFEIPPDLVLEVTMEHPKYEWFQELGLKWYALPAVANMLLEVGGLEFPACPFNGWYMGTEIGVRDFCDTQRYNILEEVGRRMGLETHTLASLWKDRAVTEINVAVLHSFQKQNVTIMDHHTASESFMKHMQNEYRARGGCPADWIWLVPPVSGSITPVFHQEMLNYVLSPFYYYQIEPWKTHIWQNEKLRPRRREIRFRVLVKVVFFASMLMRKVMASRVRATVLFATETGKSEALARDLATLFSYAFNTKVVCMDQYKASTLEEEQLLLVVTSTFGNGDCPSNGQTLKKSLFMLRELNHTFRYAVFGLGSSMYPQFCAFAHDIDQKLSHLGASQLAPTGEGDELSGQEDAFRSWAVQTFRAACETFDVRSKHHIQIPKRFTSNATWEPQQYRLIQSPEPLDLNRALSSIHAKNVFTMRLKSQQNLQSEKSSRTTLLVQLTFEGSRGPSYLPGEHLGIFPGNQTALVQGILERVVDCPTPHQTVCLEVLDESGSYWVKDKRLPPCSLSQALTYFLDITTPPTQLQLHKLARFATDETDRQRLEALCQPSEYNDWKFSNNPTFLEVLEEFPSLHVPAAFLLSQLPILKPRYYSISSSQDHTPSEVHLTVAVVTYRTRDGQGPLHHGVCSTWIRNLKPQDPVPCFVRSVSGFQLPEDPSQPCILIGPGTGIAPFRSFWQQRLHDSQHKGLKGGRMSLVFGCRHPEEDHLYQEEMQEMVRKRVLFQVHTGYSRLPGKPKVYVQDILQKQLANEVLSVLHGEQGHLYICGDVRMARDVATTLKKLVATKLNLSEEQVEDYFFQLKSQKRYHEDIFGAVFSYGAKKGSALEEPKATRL

[3] = Ratio of binding affinity of eNOS to nNOS
Outline: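 Ratio of apparent Ki values (eNOS Ki over nNOS Ki). Recombinant bovine eNOS and nNOS were isolated from E. coli expression. NO formation was followed by the hemoglobin capture assay with 10 µM L-arginine and at least three inhibitor concentrations.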

| SMILES | Ki [1] [µM] | Ki (Nitric oxide synthase 3) [µM] | Ki [2] [µM] | Ratio [3] |
| --- | --- | --- | --- | --- |
| NCCCC[C@H](NC(=O)[C@@H](N)CCC/N=C(\N)N[N+](=O)[O-])C(N)=O (H-[Arg(NO2)]-Lys-NH2) | 0.45 |  |  |  |
| N=C(NCCC[C@H](N)C(=O)N(CCN)CC(N)=O)N[N+](=O)[O-] |  | 55.5 | 760 |  |
| N=C(NCCC[C@H](NC(=O)OCc1ccccc1)C(=O)N[C@@H](CCN)C(N)=O)N[N+](=O)[O-] (Cbz-[Arg(NO2)]-[Dab]-NH2) |  | 827 | 1600 |  |
| CN(C(=O)[C@@H](N)CCC/N=C(\N)N[N+](=O)[O-])[C@@H](CCCN)C(N)=O |  | 623 | 1300 | 135 |
| N=C(NCCC[C@H](N)C(=O)N(CCCN)CC(N)=O)N[N+](=O)[O-] |  | 108 | 1000 |  |
| NCCCN(CC(N)=O)C(=O)[C@@H](N)CCC/N=C(\N)N[N+](=O)[O-] |  |  |  | 3.5 |
| NCCC[C@H](NC(=O)[C@@H](N)CCC/N=C(/N)N[N+](=O)[O-])C(N)=O (H-[Arg(NO2)]-[Orn]-NH2) | 0.33 |  |  |  |
| CN(C(=O)[C@@H](N)CCCNC(=N)N[N+](=O)[O-])[C@@H](CCN)C(N)=O (H-[Arg(NO2)]-[NMeDab]-NH2) |  | 95 | 340 |  |
| NCCCCNC(=O)[C@@H](N)CCC/N=C(\N)N[N+](=O)[O-] |  |  |  | 200 |
| CC(C)(C)OC(=O)[C@H](CCN)NC(=O)[C@@H](N)CCCNC(=N)N[N+](=O)[O-] (H-[Arg(NO2)]-[Dab]-OtBu) |  | 288 | 413 |  |
| N=C(NCCC[C@H](N)C(=O)NCCCCN)N[N+](=O)[O-] |  | 70 | 108 |  |
| CC(C)(C)OC(=O)[C@H](CCN)NC(=O)[C@@H](N)CCC/N=C(\N)N[N+](=O)[O-] (H-[Arg(NO2)]-[Dab]-OtBu) |  |  |  | 28 |
| COC(=O)[C@H](CCN)NC(=O)[C@@H](N)CCCNC(=N)N[N+](=O)[O-] (H-[Arg(NO2)]-[Dab]-OMe) |  | 463 | 27 |  |
| CN(C(=O)[C@@H](N)CCC/N=C(\N)N[N+](=O)[O-])[C@@H](CCN)C(N)=O |  |  |  | 40 |
| NCC[C@H](NC(=O)[C@@H](N)CCC/N=C(\N)N[N+](=O)[O-])C(=O)O (H-[Arg(NO2)]-[Dab]-OH) |  |  |  | 3.5 |
| CC(=O)N[C@@H](CCCNC(=N)N[N+](=O)[O-])C(=O)N[C@@H](CCN)C(N)=O (Ac-[Arg(NO2)]-[Dab]-NH2) |  | 263 | 2600 |  |
| NCCN(CC(N)=O)C(=O)[C@@H](N)CCC/N=C(\N)N[N+](=O)[O-] |  |  |  | 3 |
| NCCCCN(CC(N)=O)C(=O)[C@@H](N)CCC/N=C(\N)N[N+](=O)[O-] |  | 197 | 1100 | 4 |
| COC(=O)[C@H](CCN)NC(=O)[C@@H](N)CCC/N=C(\N)N[N+](=O)[O-] (H-[Arg(NO2)]-[Dab]-OMe) |  |  |  | 798 |
| N=C(NCCC[C@H](N)C(=O)NCCCN)N[N+](=O)[O-] |  | 213 | 118 |  |
| CC(=O)N[C@@H](CCC/N=C(\N)N[N+](=O)[O-])C(=O)N[C@@H](CCN)C(N)=O (Ac-[Arg(NO2)]-[Dab]-NH2) |  |  |  | 9 |
| NCC[C@H](NC(=O)[C@H](CCC/N=C(\N)N[N+](=O)[O-])NC(=O)OCc1ccccc1)C(N)=O (Cbz-[Arg(NO2)]-[Dab]-NH2) |  |  |  | 16 |
| CN(C(=O)[C@@H](N)CCC/N=C(\N)N[N+](=O)[O-])[C@@H](CCCCN)C(N)=O |  | 631 | 1900 | 86 |
| NCCCNC(=O)[C@@H](N)CCC/N=C(\N)N[N+](=O)[O-] |  |  |  | 163 |
| NCCNC(=O)[C@@H](N)CCC/N=C(\N)N[N+](=O)[O-] |  |  |  | 368 |
| N=C(NCCC[C@H](N)C(=O)NCCN)N[N+](=O)[O-] |  | 199 | 100 |  |
| N=C(NCCC[C@H](N)C(=O)N[C@@H](CCN)C(=O)O)N[N+](=O)[O-] (H-[Arg(NO2)]-[Dab]-OH) |  | 98 | 1210 |  |
